ChEMBL document CHEMBL1149128, “Novel endoperoxide antimalarials: synthesis, heme binding, and antimalarial activity” (J Med Chem, 2004)

Species on record: Homo sapiens
Test: Lysis of human erythrocytes at a concentration of 1 mM for 30 minutes at 37 degree C
Assay type: functional
Procedure, shortened: (§1)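 Washed human erythrocytes (0.4 × 10⁸ cells) in phosphate-buffered saline with no protein in the medium; compound at 1 mM final; 30 min at 37 °C. Cells pelleted, then supernatant absorbance compared with freeze-thawed cells to give percent hemolysis.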

First: C[C@@H]1OO[C@H](CC(=O)OC23CC4CC(CC(C4)C2)C3)[C@@H]2O[C@@H]21
Second: C[C@@H]1OO[C@H](CC(=O)OC23CC4CC(CC(C4)C2)C3)[C@H]2O[C@H]21
The Hemolysis of the first is lower: 4% for the first, 6% for the second.

Going from C1CCC([C@H]2OO[C@@H](C3CCCCC3)[C@H]3O[C@H]32)CC1 to C1CCC([C@H]2OO[C@@H](C3CCCCC3)[C@@H]3O[C@@H]32)CC1, the Hemolysis rises from 5% to 6%.

First: CCCCCCC[C@H]1OO[C@@H](CCC)[C@H]2O[C@H]21
Second: CCCCCCC[C@H]1OO[C@@H](CCC)[C@@H]2O[C@@H]21
The Hemolysis of the first is higher: 51% for the first, 47% for the second.

Going from C1=C[C@@H](C2CCCC2)OOC1 to C1=C[C@@H](C2CCCCC2)OOC1, the Hemolysis rises from 11% to 100%.

Compared with C1CCC([C@H]2OO[C@@H](C3CCCC3)[C@@H]3O[C@@H]32)C1, C1CCC([C@H]2OO[C@@H](C3CCCC3)[C@H]3O[C@H]32)C1 is higher in Hemolysis: 8% for the first, 9% for the second.

Compared with c1ccc([C@H]2OO[C@@H](C3CCCCC3)[C@@H]3O[C@@H]32)cc1, C1=C[C@H](C2CCCCC2)OO[C@@H]1c1ccccc1 is higher in Hemolysis: 2% for the first, 9% for the second.

First: CCCCCCC[C@@H]1C=C[C@H](CCC)OO1
Second: CCC[C@H]1C=C[C@@H](CCC)OO1
The Hemolysis of the first is higher: 62% for the first, 2% for the second.

C1CCC([C@H]2OOC[C@@H]3O[C@@H]32)C1 and C1CCC([C@H]2OOC[C@H]3O[C@@H]23)C1 are the same in Hemolysis: 1% for the first, 1% for the second.

Going from C1CCC([C@H]2OOC[C@@H]3O[C@@H]32)CC1 to C1CCC(C[C@H]2OOC[C@@H]3O[C@@H]32)CC1, the Hemolysis rises from 2% to 3%.

First: C1C2CC3CC1CC([C@H]1OOC[C@@H]4O[C@@H]41)(C2)C3
Second: C1=C[C@@H](C23C[C@H]4C[C@@H](C2)C[C@@H](C3)C4)OOC1
The Hemolysis of the first is lower: 41% for the first, 100% for the second.

Compared with O=C(C1CCCCC1)[C@H]1O[C@H]1[C@@H](O)C1CCCCC1, C1=C[C@H](C2CCCCC2)OO[C@@H]1C1CCCCC1 is higher in Hemolysis: 8% for the first, 100% for the second.

Compared with c1ccc([C@H]2OO[C@@H](c3ccccc3)[C@@H]3O[C@@H]32)cc1, C1=C[C@H](c2ccccc2)OO[C@@H]1c1ccccc1 is lower in Hemolysis: 5% for the first, 4% for the second.

First: C1=C[C@H](C2CCCC2)OO[C@@H]1C1CCCC1
Second: C1=C[C@H](C2CCC2)OO[C@@H]1C1CCC1
The Hemolysis of the first is higher: 52% for the first, 32% for the second.

Compared with C[C@H]1C=C[C@@H](CCCO)OO1, C[C@H]1C=C[C@@H](c2ccccc2)OO1 is higher in Hemolysis: 0% for the first, 32% for the second.

C1CC([C@H]2OO[C@@H](C3CCC3)[C@@H]3O[C@@H]32)C1 and C1CC([C@H]2OO[C@@H](C3CCC3)[C@H]3O[C@H]32)C1 are the same in Hemolysis: 1% for the first, 1% for the second.

Compared with C1=C[C@@H](CC2CCCCC2)OOC1, C1CCC(C[C@H]2OOC[C@H]3O[C@@H]23)CC1 is lower in Hemolysis: 100% for the first, 6% for the second.

First: c1ccc(C2(c3ccccc3)OOCC3OC32)cc1 (stereo not given)
Second: O=C(c1ccccc1)[C@H]1O[C@H]1[C@@H](O)c1ccccc1 (stereo in doubt; 7j)
The Hemolysis of the first is lower: 1% for the first, 2% for the second.

C[C@]12COO[C@H](c3ccccc3)[C@H]1O2 and C[C@@H]1OO[C@H](c2ccccc2)[C@H]2O[C@H]21 are the same in Hemolysis: 2% for the first, 2% for the second.

First: C[C@H]1C=C[C@@H](CC(=O)OC23C[C@H]4C[C@@H](C2)C[C@@H](C3)C4)OO1
Second: CCN(CC)CCCC(C)Nc1ccnc2cc(Cl)ccc12 (stereo not given) [CHLOROQUINE]
The Hemolysis of the first is higher: 27% for the first, 1% for the second.

Species on record: Homo sapiens
Test: Compound was evaluated for the lysis of human erythrocytes at a concentration of 1 mM for 30 minutes at 37 degree C
Assay type: functional
Procedure, shortened: as §1

Work on C[C@@H]1CC[C@H]2[C@@H](C)C(=O)O[C@@H]3O[C@@]4(C)CC[C@@H]1[C@]32OO4 [ARTEMISININ] yielded a Hemolysis of 4%.

What follows are compounds tested on Plasmodium falciparum (assay: In vitro antimalarial activity against Plasmodium falciparum D10).

First: C[C@@H]1OO[C@H](CC(=O)OC23CC4CC(CC(C4)C2)C3)[C@@H]2O[C@@H]21
Second: C[C@@H]1OO[C@H](CC(=O)OC23CC4CC(CC(C4)C2)C3)[C@H]2O[C@H]21
The IC50 of the first is 3.8-fold higher: 5000 nM for the first, 1300 nM for the second.

First: C1CCC([C@H]2OO[C@@H](C3CCCCC3)[C@H]3O[C@H]32)CC1
Second: C1CCC([C@H]2OO[C@@H](C3CCCCC3)[C@@H]3O[C@@H]32)CC1
The IC50 of the first is 1.6-fold lower: 320 nM for the first, 500 nM for the second.

CCCCCCC[C@H]1OO[C@@H](CCC)[C@H]2O[C@H]21 and CCCCCCC[C@H]1OO[C@@H](CCC)[C@@H]2O[C@@H]21 cannot be ordered by IC50: over 10000 nM for the first, over 10000 nM for the second.

Compared with C1=C[C@@H](C2CCCC2)OOC1, C1=C[C@@H](C2CCCCC2)OOC1 is lower in IC50: over 10000 nM for the first, 3200 nM for the second.

C1CCC([C@H]2OO[C@@H](C3CCCC3)[C@@H]3O[C@@H]32)C1 and C1CCC([C@H]2OO[C@@H](C3CCCC3)[C@H]3O[C@H]32)C1 are the same in IC50: 500 nM for the first, 500 nM for the second.

First: c1ccc([C@H]2OO[C@@H](C3CCCCC3)[C@@H]3O[C@@H]32)cc1
Second: C1=C[C@H](C2CCCCC2)OO[C@@H]1c1ccccc1
The IC50 of the first is higher: over 10000 nM for the first, 8100 nM for the second.

CCCCCCC[C@@H]1C=C[C@H](CCC)OO1 and CCC[C@H]1C=C[C@@H](CCC)OO1 cannot be ordered by IC50: over 10000 nM for the first, over 10000 nM for the second.

C1CCC([C@H]2OOC[C@@H]3O[C@@H]32)C1 and C1CCC([C@H]2OOC[C@H]3O[C@@H]23)C1 are the same in IC50: 1400 nM for the first, 1400 nM for the second.

C1CCC([C@H]2OOC[C@@H]3O[C@@H]32)CC1 and C1CCC(C[C@H]2OOC[C@@H]3O[C@@H]32)CC1 cannot be ordered by IC50: over 10000 nM for the first, over 10000 nM for the second.

First: C1C2CC3CC1CC([C@H]1OOC[C@@H]4O[C@@H]41)(C2)C3
Second: C1=C[C@@H](C23C[C@H]4C[C@@H](C2)C[C@@H](C3)C4)OOC1
The IC50 of the first is 3.1-fold higher: 4000 nM for the first, 1300 nM for the second. The second is the more potent here.

Compared with O=C(C1CCCCC1)[C@H]1O[C@H]1[C@@H](O)C1CCCCC1, C1=C[C@H](C2CCCCC2)OO[C@@H]1C1CCCCC1 is lower in IC50: over 10000 nM for the first, 1200 nM for the second. The second is the more potent here.

Compared with c1ccc([C@H]2OO[C@@H](c3ccccc3)[C@@H]3O[C@@H]32)cc1, C1=C[C@H](c2ccccc2)OO[C@@H]1c1ccccc1 is lower in IC50: over 10000 nM for the first, 6000 nM for the second. The second is the more potent here.

Going from C1=C[C@H](C2CCCC2)OO[C@@H]1C1CCCC1 to C1=C[C@H](C2CCC2)OO[C@@H]1C1CCC1, the IC50 rises from 600 nM to over 10000 nM. The first is the more potent here.

First: C[C@H]1C=C[C@@H](CCCO)OO1
Second: C[C@H]1C=C[C@@H](c2ccccc2)OO1
The IC50 of the first is lower: 2500 nM for the first, over 10000 nM for the second. The first is the more potent here.

Going from C1CC([C@H]2OO[C@@H](C3CCC3)[C@@H]3O[C@@H]32)C1 to C1CC([C@H]2OO[C@@H](C3CCC3)[C@H]3O[C@H]32)C1, the IC50 falls from 2900 nM to 1600 nM (1.8-fold).

First: C1=C[C@@H](CC2CCCCC2)OOC1
Second: C1CCC(C[C@H]2OOC[C@H]3O[C@@H]23)CC1
The IC50 of the first is 4.8-fold higher: 9500 nM for the first, 2000 nM for the second.

First: c1ccc(C2(c3ccccc3)OOCC3OC32)cc1 (stereo not given)
Second: C[C@]12COO[C@H](c3ccccc3)[C@H]1O2
The IC50 of the first is lower: 5000 nM for the first, over 10000 nM for the second. The first is the more potent here.

Going from C[C@@H]1OO[C@H](c2ccccc2)[C@H]2O[C@H]21 to C[C@H]1C=C[C@@H](CC(=O)OC23C[C@H]4C[C@@H](C2)C[C@@H](C3)C4)OO1, the IC50 falls from over 10000 nM to 1000 nM.
